Data set [1] in a line: Solubility in alphaMEM culture medium containing 5% FCS at 22 degC. Format: physicochemical. In short, it runs like this:
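Solubility was measured in αMEM with 5% FCS, equilibrated with 5% CO₂/air, at 22 °C.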

Data set [2] concerns SK-OV-3. Put plainly: Cytotoxicity against human SKOV3 cells assessed as reduction of cell density incubated for 4 hrs in hypoxic (anoxic) condition measured 5 days post dose by SRB assay. Format: functional, cell-based. A digest of the protocol: (§1)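 Log-phase monolayers given a 4 h drug exposure under aerobic (20% O₂) or anoxic (<20 ppm O₂) conditions. Cells were then stained with sulforhodamine B 5 days later. IC50 was interpolated as the concentration that cut cell density to 50% of same-plate controls. Values are means of two to seven experiments.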
On the technique in general: Sulforhodamine B stains cellular protein and so reports cell mass.

The test system of data set [3] is SK-OV-3. Put plainly: Cytotoxicity against human SKOV3 cells assessed as reduction of cell density incubated for 4 hrs in oxic (aerobic) condition measured 5 days post dose by SRB assay. It counts as functional, cell-based. In short, it runs like this:
as §1

In data set [4] the test system is SK-OV-3. In words: Hypoxic cytotoxicity ratio, ratio of IC50 for human SKOV3 cells in oxic (aerobic) condition to IC50 for human SKOV3 cells in hypoxic (anoxic) conditions. Format: functional. In short, it runs like this:
(§2)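 HCR was calculated as IC50(oxic)/IC50(hypoxic) after 4 h drug exposure at 20% O₂ or <20 ppm O₂, with SRB read-out 5 days later.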

The subject of the next data set is A549. In words: Cytotoxicity against human A549 cells after 24 hrs. It counts as functional, cell-based. To be noted: A549, 24 h.
In data set [5] the test system is HT-29. Put plainly: Cytotoxicity against human HT-29 cells assessed as reduction of cell density incubated for 4 hrs in hypoxic (anoxic) condition measured 5 days post dose by SRB assay. Format: functional, cell-based. In short, it runs like this:
as §1

Data set [6] relates to HT-29. In words: Hypoxic cytotoxicity ratio, ratio of IC50 for human HT-29 cells in oxic (aerobic) condition to IC50 for human HT-29 cells in hypoxic (anoxic) conditions. Format: functional. In short, it runs like this: as §2
Data set [7] deals with HT-29. In words: Cytotoxicity against human HT-29 cells assessed as reduction of cell density incubated for 4 hrs in oxic (aerobic) condition measured 5 days post dose by SRB assay. Format: functional, cell-based. A digest of the protocol: as §1
Data set [8] relates to SK-OV-3. Put plainly: Cytotoxicity against human SKOV3 cells. It counts as functional, cell-based. A digest of the protocol: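 Log-phase SKOV3 ovarian carcinoma monolayers were exposed to drug for 4 h under aerobic (20% O₂) or anoxic (<20 ppm O₂) conditions, then stained with sulforhodamine B 5 days later. IC50 was interpolated as the concentration that cut cell density to 50% of same-plate controls, given as mean ± SEM of 2–7 experiments. HCR is IC50(oxic)/IC50(hypoxic), taken as means of intraexperiment ratios.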

For the next data set, the system named is CHO-AA8. Put plainly: Cytotoxicity against chinese hamster ovary AA8 cells incubated for 4 hrs. Format: functional, cell-based. To be noted: Cricetulus griseus, CHO-AA8, 4 h.
For another data set, the system named is EMT6. Put plainly: Cytotoxicity against mouse EMT6 cells. Format: functional, cell-based.

SMILES strings stand for the structures. Converted amounts (≈) assume the structure as drawn.

Usually solubility stands for how much of the substance goes into solution per volume. Low values mean little dissolved substance, high ones much dissolved substance. One may read the IC50 as the concentration that inhibits the measured activity by half.

For `COc1cc2cc(C(=O)N3CC(COS(=O)(=O)C4CCCCC4)c4c3cc(N)c3ccccc43)[nH]c2c(OC)c1OC` (configuration not stated), in data set [1], the concentration in solution (solubility) came to 37 µM (≈ 22 µg/mL). Further, the IC50 in the data set with SK-OV-3 [2] came to 6.5 nM; in the data set on SK-OV-3 [3], 4.9 nM. Moreover, in the data set with SK-OV-3 [4], the “Ratio IC50” value turned out to be 1.
As for `CN(C)CCOc1ccc2[nH]c(C(=O)N3C[C@@H](CCl)c4c3cc(O)c3ccccc43)cc2c1`, it took 0.026 nM to reach half-maximal inhibition in the data set with A549 (IC50).
For the molecule `O=C(c1cc2cc(OCCO)ccc2[nH]1)N1CC(CCl)c2c1cc([N+](=O)[O-])c1ccccc21` (configuration not stated), the IC50 in the data set with HT-29 [5] worked out at 5700 nM; in the data set with SK-OV-3 [2], 3300 nM; in the data set on SK-OV-3 [3] it was 9300 nM; in the data set with HT-29 [7] it was 6600 nM. For the same molecule, the concentration in solution in data set [1] (solubility) was 13 µM (≈ 6.06 µg/mL). Moreover, the figures for the “Ratio IC50” value in the data set with HT-29 [6] and in the data set with SK-OV-3 [4] were 1.1 and 3.8, respectively.
As to `COc1ccc2[nH]c(C(=O)N3CC(CCl)c4c3cc([N+](=O)[O-])c3ccccc43)cc2c1` (configuration not stated), the IC50 in the data set on HT-29 [5] worked out at 1300 nM; with SK-OV-3 [2], 1540 nM; in the data set on SK-OV-3 [3], 4800 nM; with HT-29 [7], 9700 nM. This molecule returned a solubility in data set [1] of 38 µM (≈ 16.6 µg/mL). In addition, the “Ratio IC50” value in the data set with HT-29 [6] is recorded as 7.4; with SK-OV-3 [4], 3.1.
Take `COc1ccc(/C=C/C(=O)N2CC(CCl)c3c2cc([N+](=O)[O-])c2ccccc32)cc1O` (configuration not stated): the IC50 in the data set with HT-29 [5] was determined as 590 nM; with SK-OV-3 [2], 400 nM; in the data set on SK-OV-3 [3] it was 890 nM; in the data set on HT-29 [7] it was 1700 nM. Moreover, the concentration in solution in [1] (solubility) was 9 µM (≈ 3.95 µg/mL). Further, the figures for the “Ratio IC50” value in the data set with HT-29 [6] and with SK-OV-3 [4] were 4.5 and 3.3, respectively.
As to `COc1cc2cc(C(=O)N3CC(COS(C)(=O)=O)c4c3cc([N+](=O)[O-])c3ccccc43)[nH]c2c(OC)c1OC` (configuration not stated), the IC50 with HT-29 [5] was determined as 310 nM; in the data set on SK-OV-3 [2], 140 nM; in the data set on SK-OV-3 [3], 2200 nM; in the data set with HT-29 [7] it was 1500 nM. This molecule also yielded a solubility in [1] of 69 µM (≈ 38.3 µg/mL). Moreover, the “Ratio IC50” value in the data set with HT-29 [6] is 4.6; in the data set with SK-OV-3 [4], 39.
Take `COc1cc2cc(C(=O)N3CC(COS(=O)(=O)C4CCCCC4)c4c3cc([N+](=O)[O-])c3ccccc43)[nH]c2c(OC)c1OC` (configuration not stated): the half-inhibitory concentration (IC50) in the data set with HT-29 [5] amounted to 440 nM; in the data set with SK-OV-3 [2], 190 nM; with SK-OV-3 [3] it was 16000 nM; in the data set on HT-29 [7], 9900 nM. In data set [1], this molecule yielded a solubility of 70 µM (≈ 43.7 µg/mL). The “Ratio IC50” value came to 26 in the data set on HT-29 [6] and 146 with SK-OV-3 [4].
For `CN(C)CCOc1ccc2[nH]c(C(=O)N3CC(COS(=O)(=O)C4CCCCC4)c4c3cc([N+](=O)[O-])c3ccccc43)cc2c1` (configuration not stated), the IC50 in the data set on HT-29 [5] worked out at 200 nM; in the data set on SK-OV-3 [2], 300 nM; with SK-OV-3 [3], 470 nM; with HT-29 [7], 410 nM. The solubility in [1] was 22 µM (≈ 13.7 µg/mL). Also, the “Ratio IC50” value turned out to be 2.3 with HT-29 [6] and 1.5 with SK-OV-3 [4].
In the case of `CN(C)CCOc1ccc2[nH]c(C(=O)N3CC(COS(=O)(=O)Cc4ccccc4)c4c3cc([N+](=O)[O-])c3ccccc43)cc2c1` (configuration not stated), the IC50 in the data set with HT-29 [5] was determined as 80 nM; with SK-OV-3 [2], 150 nM; in the data set on SK-OV-3 [3], 270 nM; in the data set with HT-29 [7], 240 nM. This molecule also registered a solubility in [1] of 91 µM (≈ 57.2 µg/mL). Moreover, the entries for the “Ratio IC50” value in the data set on HT-29 [6] and in the data set on SK-OV-3 [4] were 4 and 1.8, respectively.
In the case of `O=C(c1cc2cc(OCCO)ccc2[nH]1)N1CC(COS(=O)(=O)Cc2ccccc2)c2c1cc([N+](=O)[O-])c1ccccc21` (configuration not stated), the IC50 is 660 nM with HT-29 [5], 210 nM with SK-OV-3 [2], 1200 nM in the data set on SK-OV-3 [3] and 1800 nM in the data set on HT-29 [7]. The solubility in [1] stood at 46 µM (≈ 27.7 µg/mL). Further, the “Ratio IC50” value with HT-29 [6] amounted to 2.4; with SK-OV-3 [4], 7.1.
Take `COc1ccc(/C=C/C(=O)N2CC(COS(=O)(=O)Cc3ccccc3)c3c2cc([N+](=O)[O-])c2ccccc32)cc1O` (configuration not stated): the IC50 with HT-29 [5] is 1000 nM; in the data set with SK-OV-3 [2], 160 nM; in the data set with SK-OV-3 [3], 570 nM; in the data set with HT-29 [7], 1000 nM. Besides, the solubility in [1] was 35 µM (≈ 20.1 µg/mL). For the same molecule, the figures for the “Ratio IC50” value in the data set on HT-29 [6] and in the data set with SK-OV-3 [4] were 1.1 and 3.9, respectively.
With `COc1cc2cc(C(=O)N3CC(COS(=O)(=O)c4ccc(C)cc4)c4c3cc([N+](=O)[O-])c3ccccc43)[nH]c2c(OC)c1OC` (configuration not stated), the half-inhibitory concentration (IC50) in the data set on HT-29 [5] was 470 nM; in the data set on SK-OV-3 [2], 220 nM; with SK-OV-3 [3] it was 8800 nM; in the data set on HT-29 [7], 12000 nM. For the same molecule, the concentration in solution in [1] (solubility) came to 89 µM (≈ 56.2 µg/mL). Further, the figures for the “Ratio IC50” value in the data set on HT-29 [6] and in the data set on SK-OV-3 [4] were 28 and 72, respectively.
Consider `Cc1ccc(S(=O)(=O)OCC2CN(C(=O)c3cc4cc(OCCO)ccc4[nH]3)c3cc([N+](=O)[O-])c4ccccc4c32)cc1` (configuration not stated), for which the IC50 in the data set on HT-29 [5] worked out at 2700 nM; in the data set with SK-OV-3 [2] it was 770 nM; with SK-OV-3 [3] it was 3000 nM; in the data set with HT-29 [7], 3300 nM. The molecule also returned a solubility in data set [1] of 29 µM (≈ 17.4 µg/mL). The “Ratio IC50” value is recorded as 0.81 with HT-29 [6] and 2.8 with SK-OV-3 [4].
Consider `COc1ccc2[nH]c(C(=O)N3CC(COS(=O)(=O)c4ccc(C)cc4)c4c3cc([N+](=O)[O-])c3ccccc43)cc2c1` (configuration not stated), for which the IC50 in the data set on HT-29 [5] turned out to be 700 nM; with SK-OV-3 [2], 380 nM; in the data set on SK-OV-3 [3], 11000 nM; with HT-29 [7], 6500 nM. Moreover, the concentration in solution in data set [1] (solubility) was 12 µM (≈ 6.86 µg/mL). In addition, the “Ratio IC50” value came out at 7.9 in the data set on HT-29 [6] and 34 in the data set with SK-OV-3 [4].
Turning to `Nc1cc2c(c3ccccc13)C(CCl)CN2C(=O)c1cc2cc(OCCO)ccc2[nH]1` (configuration not stated), in [1], the concentration in solution (solubility) was 22 µM (≈ 9.59 µg/mL). Also, the IC50 in the data set with SK-OV-3 [2] came out at 4.2 nM; with SK-OV-3 [3], 3.3 nM. Also, in the data set with SK-OV-3 [4], the “Ratio IC50” value worked out at 0.8.
Regarding `COc1cc2cc(C(=O)N3CC(COS(C)(=O)=O)c4c3cc(N)c3ccccc43)[nH]c2c(OC)c1OC` (configuration not stated), in [1], the solubility is 15 µM (≈ 7.88 µg/mL).
Regarding `COc1cc2cc(C(=O)N3CC(CCl)c4c3cc([N+](=O)[O-])c3ccccc43)[nH]c2c(OC)c1OC` (configuration not stated), the IC50 in the data set on HT-29 [5] is 1600 nM; in the data set on SK-OV-3 [2], 1700 nM; in the data set on SK-OV-3 [3], 4200 nM; with HT-29 [7], 3400 nM. In [1], the solubility is 5 µM (≈ 2.48 µg/mL).
In the case of `COc1cc2cc(C(=O)N3CC(CCl)c4c3cc(N)c3ccccc43)[nH]c2c(OC)c1OC` (configuration not stated), the results for the IC50 in the data set on SK-OV-3 [8], with CHO-AA8 and with EMT6 were 1.2 nM, below 1 nM and 0.4 nM, respectively.
Regarding `CN(C)CCOc1ccc2[nH]c(C(=O)N3CC(CCl)c4c3cc([N+](=O)[O-])c3ccccc43)cc2c1` (configuration not stated), the IC50 in the data set on HT-29 [5] worked out at 480 nM; with SK-OV-3 [2], 870 nM; in the data set on SK-OV-3 [3], 1400 nM; in the data set with HT-29 [7] it was 470 nM. The amount in solution in data set [1] (solubility) came to 193 µM (≈ 95.1 µg/mL).

The values above are taken from ChEMBL document CHEMBL1811874, “The effect of sulfonate leaving groups on the hypoxia-selective toxicity of nitro analogs of the duocarmycins” (Bioorg Med Chem, 2011).
